Assay results as given in ChEMBL document CHEMBL1155708, “Isoaurostatin, a novel topoisomerase inhibitor produced by Thermomonospora alba” (J Nat Prod, 2001).

Experiments:
[1] = molecular target: T1, Type II restriction enzyme HindIII (Haemophilus influenzae (strain ATCC 51907 / DSM 11121 / KW20 / Rd), UniProt P43870); assay: Inhibition of Haemophilus influenzae Hind 3 assessed as undigested supercoiled pBR322 DNA concentration
T1 sequence (P43870 whole entry): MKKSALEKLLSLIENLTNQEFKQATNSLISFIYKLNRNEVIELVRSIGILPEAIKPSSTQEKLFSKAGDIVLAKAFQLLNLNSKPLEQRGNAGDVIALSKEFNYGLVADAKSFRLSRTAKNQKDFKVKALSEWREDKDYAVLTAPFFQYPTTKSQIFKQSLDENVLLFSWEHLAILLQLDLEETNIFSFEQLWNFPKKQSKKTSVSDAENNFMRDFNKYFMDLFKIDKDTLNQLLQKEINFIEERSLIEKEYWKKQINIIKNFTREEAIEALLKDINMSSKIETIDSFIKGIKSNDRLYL
In short: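 Restriction enzyme or nuclease activity followed as the remaining undigested supercoiled pBR322 DNA (or RNA) after reaction.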

DNA topoisomerase 1 = molecular target: T2, DNA topoisomerase 1 (Mus musculus, UniProt Q04750); assay: Inhibition topoisomerase 1 in mouse NIH/3T3 cells assessed as conversion of supercoiled pBR322 DNA to relaxed form; format: cell-based, NIH3T3
T2 sequence (Q04750 whole entry): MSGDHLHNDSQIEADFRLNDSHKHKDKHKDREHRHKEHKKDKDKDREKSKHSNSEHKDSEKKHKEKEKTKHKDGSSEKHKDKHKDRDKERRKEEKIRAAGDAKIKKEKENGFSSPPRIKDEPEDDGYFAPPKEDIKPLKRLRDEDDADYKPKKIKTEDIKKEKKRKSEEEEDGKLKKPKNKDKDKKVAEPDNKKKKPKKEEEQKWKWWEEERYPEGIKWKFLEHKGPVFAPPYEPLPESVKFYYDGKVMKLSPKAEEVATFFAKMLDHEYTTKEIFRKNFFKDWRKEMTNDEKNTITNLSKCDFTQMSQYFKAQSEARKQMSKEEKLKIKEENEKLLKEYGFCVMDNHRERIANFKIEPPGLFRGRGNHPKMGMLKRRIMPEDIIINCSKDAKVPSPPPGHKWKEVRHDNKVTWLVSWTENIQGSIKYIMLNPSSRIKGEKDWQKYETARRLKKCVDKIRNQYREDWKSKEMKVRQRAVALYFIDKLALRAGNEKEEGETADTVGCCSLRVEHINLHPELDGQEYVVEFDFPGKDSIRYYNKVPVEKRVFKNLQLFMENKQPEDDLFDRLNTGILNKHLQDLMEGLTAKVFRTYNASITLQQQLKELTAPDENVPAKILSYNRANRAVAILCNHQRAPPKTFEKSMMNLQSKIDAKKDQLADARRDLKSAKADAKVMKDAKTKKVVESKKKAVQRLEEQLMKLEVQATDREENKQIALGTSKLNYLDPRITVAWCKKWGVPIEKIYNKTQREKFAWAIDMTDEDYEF
In short: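 Enzyme source: Vero or NIH3T3 cells cultured 5 days, washed in PBS and pelleted (1 × 10^6 cells). Lysed 30 min on ice in 200 µL buffer (10 mM Tris-HCl pH 7.5, MgCl2, EGTA, AEBSF, β-mercaptoethanol, 0.5% CHAPS, 10% glycerin); the cleared supernatant relaxed supercoiled pBR322. Gel densitometry; IC50 is the amount halving activity.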

[2] = molecular target: Telomerase reverse transcriptase (Homo sapiens, UniProt O14746); assay: Inhibition of telomerase from human COLO201 cell
DNA topoisomerase = molecular target: T3, DNA topoisomerase (Bos taurus, UniProt A0JN73); assay: Inhibition calf thymus gland topoisomerase 1 assessed as conversion of supercoiled pBR322 DNA to relaxed form
T3 sequence (A0JN73 whole entry): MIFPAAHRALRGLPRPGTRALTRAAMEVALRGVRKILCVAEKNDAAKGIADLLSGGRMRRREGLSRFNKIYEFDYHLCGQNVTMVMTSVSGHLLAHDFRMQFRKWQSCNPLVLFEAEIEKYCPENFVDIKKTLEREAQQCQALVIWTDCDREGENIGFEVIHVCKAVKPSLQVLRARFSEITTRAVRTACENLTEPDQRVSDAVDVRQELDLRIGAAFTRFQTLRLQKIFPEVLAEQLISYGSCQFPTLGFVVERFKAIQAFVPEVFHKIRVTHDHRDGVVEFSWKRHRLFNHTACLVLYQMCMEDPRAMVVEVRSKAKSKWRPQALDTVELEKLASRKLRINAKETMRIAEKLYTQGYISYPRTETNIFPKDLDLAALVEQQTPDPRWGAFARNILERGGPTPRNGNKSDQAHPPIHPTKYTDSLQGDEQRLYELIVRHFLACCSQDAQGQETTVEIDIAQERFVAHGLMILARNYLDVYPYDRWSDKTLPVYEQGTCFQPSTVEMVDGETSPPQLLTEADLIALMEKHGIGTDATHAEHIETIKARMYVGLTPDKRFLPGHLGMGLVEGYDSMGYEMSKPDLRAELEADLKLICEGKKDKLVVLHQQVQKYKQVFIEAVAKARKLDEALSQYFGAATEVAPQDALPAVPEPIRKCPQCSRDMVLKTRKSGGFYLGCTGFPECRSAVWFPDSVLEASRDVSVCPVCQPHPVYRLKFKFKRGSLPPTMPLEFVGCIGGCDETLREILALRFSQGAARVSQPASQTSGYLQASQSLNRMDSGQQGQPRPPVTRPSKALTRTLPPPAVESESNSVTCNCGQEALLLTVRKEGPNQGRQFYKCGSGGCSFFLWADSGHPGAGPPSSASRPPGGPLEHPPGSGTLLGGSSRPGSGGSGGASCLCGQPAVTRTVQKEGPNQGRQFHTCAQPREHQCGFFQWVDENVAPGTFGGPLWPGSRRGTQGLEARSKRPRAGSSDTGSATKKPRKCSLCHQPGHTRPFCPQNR

[3] = Inhibition of wheat germ topoisomerase 1 assessed as conversion of supercoiled pBR322 DNA to relaxed form; parameters: species or system Triticum aestivum
[4] = molecular target: DNA topoisomerase 2-alpha (Homo sapiens, UniProt P11388); assay: Inhibition human placenta topoisomerase 2 assessed as conversion of supercoiled pBR322 DNA to relaxed form
Chain of DNA topoisomerase 2-alpha (P11388 whole entry): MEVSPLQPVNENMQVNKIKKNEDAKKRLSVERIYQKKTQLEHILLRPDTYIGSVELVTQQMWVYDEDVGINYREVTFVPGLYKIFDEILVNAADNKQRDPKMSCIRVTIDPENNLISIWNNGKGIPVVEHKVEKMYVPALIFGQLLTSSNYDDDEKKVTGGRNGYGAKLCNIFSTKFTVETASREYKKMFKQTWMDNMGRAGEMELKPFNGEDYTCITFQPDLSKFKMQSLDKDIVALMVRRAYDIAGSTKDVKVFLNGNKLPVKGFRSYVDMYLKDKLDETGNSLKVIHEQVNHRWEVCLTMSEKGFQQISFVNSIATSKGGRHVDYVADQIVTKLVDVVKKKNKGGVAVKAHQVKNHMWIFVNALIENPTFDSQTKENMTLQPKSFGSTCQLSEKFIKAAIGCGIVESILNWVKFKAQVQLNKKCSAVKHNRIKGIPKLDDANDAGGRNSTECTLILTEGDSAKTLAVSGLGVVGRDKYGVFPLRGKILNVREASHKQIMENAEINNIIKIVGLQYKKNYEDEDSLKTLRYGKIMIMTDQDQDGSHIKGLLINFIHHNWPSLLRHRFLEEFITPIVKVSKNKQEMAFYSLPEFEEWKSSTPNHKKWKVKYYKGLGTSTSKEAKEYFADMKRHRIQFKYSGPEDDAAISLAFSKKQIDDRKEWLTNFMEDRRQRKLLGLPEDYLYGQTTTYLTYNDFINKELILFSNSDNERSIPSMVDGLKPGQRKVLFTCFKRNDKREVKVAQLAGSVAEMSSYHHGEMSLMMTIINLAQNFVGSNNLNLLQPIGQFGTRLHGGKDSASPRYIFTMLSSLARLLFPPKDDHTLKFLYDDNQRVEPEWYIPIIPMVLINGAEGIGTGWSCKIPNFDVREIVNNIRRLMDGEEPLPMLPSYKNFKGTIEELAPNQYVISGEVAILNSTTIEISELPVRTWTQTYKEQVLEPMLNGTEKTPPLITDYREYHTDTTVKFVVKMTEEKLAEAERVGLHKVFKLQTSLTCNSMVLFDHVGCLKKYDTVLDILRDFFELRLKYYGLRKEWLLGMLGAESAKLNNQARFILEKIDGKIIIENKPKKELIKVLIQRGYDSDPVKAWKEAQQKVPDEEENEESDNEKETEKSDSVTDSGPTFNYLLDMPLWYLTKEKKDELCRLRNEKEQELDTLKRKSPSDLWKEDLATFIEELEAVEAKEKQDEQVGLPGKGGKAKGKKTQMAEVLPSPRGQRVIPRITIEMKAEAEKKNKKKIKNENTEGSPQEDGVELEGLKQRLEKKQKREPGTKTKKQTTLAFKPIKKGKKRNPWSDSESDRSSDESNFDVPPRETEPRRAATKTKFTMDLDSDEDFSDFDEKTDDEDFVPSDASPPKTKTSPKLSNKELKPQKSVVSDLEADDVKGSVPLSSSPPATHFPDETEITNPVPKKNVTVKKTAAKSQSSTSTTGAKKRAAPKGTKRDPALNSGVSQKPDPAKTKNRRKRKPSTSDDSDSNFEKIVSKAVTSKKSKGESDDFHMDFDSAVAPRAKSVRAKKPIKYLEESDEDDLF

Chain of Telomerase reverse transcriptase (O14746 whole entry): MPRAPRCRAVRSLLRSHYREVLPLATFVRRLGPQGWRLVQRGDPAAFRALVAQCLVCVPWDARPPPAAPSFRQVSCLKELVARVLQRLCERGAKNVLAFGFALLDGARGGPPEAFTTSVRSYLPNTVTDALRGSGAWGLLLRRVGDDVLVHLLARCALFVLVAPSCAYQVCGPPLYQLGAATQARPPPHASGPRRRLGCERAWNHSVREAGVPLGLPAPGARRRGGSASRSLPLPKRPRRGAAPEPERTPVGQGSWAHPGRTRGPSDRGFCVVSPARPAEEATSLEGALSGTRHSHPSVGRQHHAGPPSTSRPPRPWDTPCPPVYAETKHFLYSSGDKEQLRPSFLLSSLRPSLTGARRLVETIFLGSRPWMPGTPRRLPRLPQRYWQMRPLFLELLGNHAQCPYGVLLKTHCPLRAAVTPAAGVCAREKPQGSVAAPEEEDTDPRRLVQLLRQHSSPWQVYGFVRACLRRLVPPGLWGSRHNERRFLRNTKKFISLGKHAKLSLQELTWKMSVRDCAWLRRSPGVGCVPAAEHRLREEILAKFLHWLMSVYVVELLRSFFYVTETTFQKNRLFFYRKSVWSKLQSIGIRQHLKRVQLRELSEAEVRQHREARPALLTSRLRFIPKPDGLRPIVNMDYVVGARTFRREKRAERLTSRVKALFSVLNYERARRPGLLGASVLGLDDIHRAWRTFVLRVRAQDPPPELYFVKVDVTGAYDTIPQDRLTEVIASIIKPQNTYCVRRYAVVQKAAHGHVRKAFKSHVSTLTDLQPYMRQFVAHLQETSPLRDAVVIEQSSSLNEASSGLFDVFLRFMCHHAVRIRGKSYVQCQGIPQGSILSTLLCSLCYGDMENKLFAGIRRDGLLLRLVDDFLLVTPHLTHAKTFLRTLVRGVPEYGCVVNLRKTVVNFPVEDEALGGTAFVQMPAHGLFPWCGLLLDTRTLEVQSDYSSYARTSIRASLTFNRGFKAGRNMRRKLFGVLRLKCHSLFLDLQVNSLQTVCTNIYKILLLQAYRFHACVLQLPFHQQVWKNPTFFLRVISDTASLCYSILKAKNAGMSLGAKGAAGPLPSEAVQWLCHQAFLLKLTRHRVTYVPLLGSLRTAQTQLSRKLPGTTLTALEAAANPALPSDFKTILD

Row | SMILES | IC50 [1] [µM] | IC50 (DNA topoisomerase 1) [µM] | IC50 [2] [µM] | IC50 (DNA topoisomerase) [µM] | IC50 [3] [µM] | IC50 [4] [µM]
1 | CC[C@@]1(O)C(=O)OCc2c1cc1n(c2=O)Cc2cc3ccccc3nc2-1 [CAMPTOTHECIN] | > 300 | 12 | > 300 | 17 | 3 | –
2 | COc1cccc2c1C(=O)c1c(O)c3c(c(O)c1C2=O)C[C@@](O)(C(=O)CO)C[C@@H]3O[C@H]1C[C@H](N)[C@H](O)[C@H](C)O1 [DOXORUBICIN] | 96 | > 200 | 73 | > 200 | > 200 | 1
3 | O=C1Oc2cc(O)ccc2/C1=C\c1ccc(O)cc1 [ISOAUROSTATIN] | > 400 | > 400 | > 400 | 307 | 67 | > 400
4 | C=C1NC(=O)C(C)C(CCC(C)C(=O)/C=C/C(C)=C/CC(C)CCCCCCC)OC(=O)[C@H](CC(OS(=O)(=O)O)C(N)=O)NC(=O)[C@@H](C)CNC1=O (stereo partly drawn) [TOPOSTATIN] | 17 | 47 | > 250 | 17 | 1 | 4
